Assay results reported in ChEMBL document CHEMBL1123760, “Synthesis and oral antifungal activity of novel azolylpropanolones and related compounds” (1987).
≈ marks a conversion by molar mass, not a printed value.

Experiments:
Type in all cases: functional
Aspergillus fumigatus = assay: In vitro antifungal activity against Aspergillus fumigatus
Procedure, shortened: (§1)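 Broth microdilution MIC in Sabouraud's glucose broth; final inocula 1 × 10^5 cells/mL (yeast) or 1 × 10^5 conidia/mL (mold and dermatophyte).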

Candida albicans [1] = assay: In vitro antifungal activity against Candida albicans; procedure, shortened: as §1
Candida albicans [2] = assay: Minimum effective concentration for inhibition of pseudomycelium formation in Candida albicans; settings: for minimal effective concentration: Candida albicans, read-out: MEC
Procedure, shortened: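 C. albicans KE-2 (clinical isolate) at a final 1 × 10^6 yeast cells/mL in EMEM with 20% calf serum; compounds diluted by the same microtiter system as for MICs. After incubation, wells were Giemsa-stained (5% in phosphate buffer) and read by microscope. MEC is the lowest concentration preventing typical pseudomycelium formation.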

Trichophyton benhamiae = assay: In vitro antifungal activity against Trichophyton asteroides; procedure, shortened: as §1
[3] = Aspergillus fumigatus, read-out: MIC
[4] = Candida albicans, read-out: MIC
[5] = Trichophyton benhamiae, read-out: MIC

Row | Compound | MIC (Aspergillus fumigatus; [3]) [µg/mL] | MIC (Candida albicans [1]; [4]) [µg/mL] | MIC (Trichophyton benhamiae; [5]) [µg/mL] | MIC (Candida albicans [1]) [µg/mL] | MIC (Trichophyton benhamiae) [µg/mL] | MIC (Aspergillus fumigatus) [µg/mL] | minimal effective concentration (Candida albicans [2]) [µg/mL] | MEC (Candida albicans [2]) [µg/mL]
1 | Cc1ccc([C@H]2OC(=O)O[C@]2(Cn2cncn2)c2ccc(C)cc2)cc1 | > 100 | > 100 | 3.1 (≈ 8.87 µM) | – | – | – | 1.25 | –
2 | CC(C)[C@H]1OS(=O)O[C@@]1(Cn1cncn1)c1ccc(Cl)cc1 (some centres not stated) | > 100 | > 100 | 0.4 (≈ 1.17 µM) | – | – | – | 0.16 | –
3 | Fc1ccc([C@H]2OC(=S)O[C@]2(Cn2cncn2)c2ccc(Cl)cc2Cl)cc1 | > 100 | 100 (≈ 236 µM) | 3.1 (≈ 7.31 µM) | – | – | – | 10 | –
4 | O=S1O[C@H](c2ccc(Cl)cc2)[C@@](Cn2cncn2)(c2ccc(Cl)cc2Cl)O1 (some centres not stated) | 25 (≈ 56.2 µM) | 50 (≈ 112 µM) | 0.1 (≈ 0.225 µM) | – | – | – | 0.16 | –
5 | O=C1O[C@H](c2ccc(Cl)cc2)[C@@](Cn2cncn2)(c2ccc(Cl)cc2Cl)O1 (stereo in doubt; 129) | – | – | – | – | 0.2 (≈ 0.471 µM) | – | – | 0.04
6 | Cc1ccc(C(=O)C(O)(Cn2cncn2)c2ccc(C)cc2)cc1 (configuration not stated) | > 100 | > 100 | 1.56 (≈ 4.85 µM) | – | – | – | 20 | –
7 | O=C(c1ccc(F)cc1)C(O)(Cn1ccnc1)c1ccc(Cl)cc1Cl (configuration not stated) | > 100 | > 100 | 0.1 (≈ 0.264 µM) | – | – | – | 1.25 | –
8 | O=C1O[C@H](c2ccc(F)cc2)[C@@](Cn2ccnc2)(c2ccc(Cl)cc2Cl)O1 | 50 (≈ 123 µM) | 100 (≈ 246 µM) | 0.2 (≈ 0.491 µM) | – | – | – | 0.16 | –
9 | OC(Cn1cncn1)(c1ccc(F)cc1)C(O)(c1ccccc1)c1ccc(F)cc1 (stereo in doubt; 165) | > 100 | > 100 | – | – | 25 (≈ 61.4 µM) | – | > 20 | –
10 | OC(c1ccc(Cl)cc1)C(O)(Cn1ccnc1)c1ccc(Cl)cc1 (configuration not stated) | > 100 | > 100 | 50 (≈ 138 µM) | – | – | – | > 20 | –
11 | CC(C)[C@H]1OCO[C@@]1(Cn1cncn1)c1ccc(Cl)cc1 | 100 (≈ 325 µM) | > 100 | 0.4 (≈ 1.3 µM) | – | – | – | 0.04 | –
12 | CC(C)C(=O)C(O)(Cn1cnnc1)c1ccc(Cl)cc1Cl (configuration not stated) | > 100 | > 100 | 50 (≈ 152 µM) | – | – | – | 2.5 | –
13 | O=C1O[C@H](c2ccccc2)[C@@](Cn2ccnc2)(c2ccc(Cl)cc2Cl)O1 | 20 (≈ 51.4 µM) | 100 (≈ 257 µM) | 0.1 (≈ 0.257 µM) | – | – | – | 0.16 | –
14 | O=S1O[C@H](c2ccc(Cl)cc2)[C@](Cn2cncn2)(c2ccc(Cl)cc2Cl)O1 (some centres not stated) | > 100 | > 100 | 0.1 (≈ 0.225 µM) | – | – | – | 0.02 | –
15 | O=C1O[C@H](c2ccccc2)[C@@](Cn2cncn2)(c2ccccc2Cl)O1 | > 100 | > 100 | 6.3 (≈ 17.7 µM) | – | – | – | 0.31 | –
16 | O=C1O[C@H](c2ccc(Cl)cc2)[C@](Cn2cncn2)(c2ccc(Cl)cc2Cl)O1 | – | – | – | – | 0.1 (≈ 0.235 µM) | – | – | 0.08
17 | CC(O)(c1ccc(Cl)cc1)C(O)(Cn1ccnc1)c1ccc(Cl)cc1 (configuration not stated) | > 100 | > 100 | 0.8 (≈ 2.12 µM) | – | – | – | 1.25 | –
18 | OC(Cn1cncn1)(c1ccc(F)cc1)C(O)(c1ccccc1)c1ccc(F)cc1 (stereo in doubt; 164) | – | – | – | – | >100 | – | – | –
19 | CC(C)C(=O)C(O)(Cn1cncn1)c1ccc(Cl)cc1 (stereo in doubt; 13) | – | – | – | >100 | – | 12.5 (≈ 42.6 µM) | – | 0.08

The next lines start with results.

Row | MIC (Aspergillus fumigatus; [3]) [µg/mL] | MIC (Candida albicans [1]; [4]) [µg/mL] | MIC (Trichophyton benhamiae; [5]) [µg/mL] | MIC (Candida albicans [1]) [µg/mL] | MIC (Trichophyton benhamiae) [µg/mL] | MIC (Aspergillus fumigatus) [µg/mL] | Compound | minimal effective concentration (Candida albicans [2]) [µg/mL] | MEC (Candida albicans [2]) [µg/mL]
20 | 50 (≈ 121 µM) | 100 (≈ 242 µM) | 0.1 (≈ 0.242 µM) | – | – | – | CC(O)(c1ccc(Cl)cc1Cl)C(O)(Cn1cncn1)c1ccc(Cl)cc1 (configuration not stated) | 1.25 | –
21 | > 100 | > 100 | 0.8 (≈ 2.43 µM) | – | – | – | OC(c1ccccc1Cl)C(O)(Cn1cncn1)c1ccccc1 (configuration not stated) | > 20 | –
22 | – | – | – | 50 (≈ 144 µM) | 6.3 (≈ 18.1 µM) | – | OC(c1ccc(F)cc1)C(O)(Cn1cncn1)c1ccc(Cl)cc1 (stereo in doubt; 104) | – | 2.5
23 | – | > 100 | 0.1 (≈ 0.266 µM) | – | – | >100 | CCC(O)(c1ccc(F)cc1)C(O)(Cn1cncn1)c1ccc(Cl)cc1 (stereo in doubt; 171) | – | 0.16
24 | 12.5 (≈ 34.5 µM) | > 100 | 0.1 (≈ 0.276 µM) | – | – | – | CC(O)(c1ccc(F)cc1)C(O)(Cn1cncn1)c1ccccc1Cl (stereo in doubt; 182) | 2.5 | –
25 | – | – | – | 100 (≈ 252 µM) | 0.1 (≈ 0.252 µM) | 50 (≈ 126 µM) | CC(O)(c1ccc(F)cc1)C(O)(Cn1cncn1)c1ccc(Cl)cc1Cl (stereo in doubt; 174) | – | 0.31
26 | > 100 | 50 (≈ 138 µM) | 0.39 (≈ 1.08 µM) | – | – | – | O=C(c1ccc(Cl)cc1)C(O)(Cn1cncn1)c1ccc(Cl)cc1 (configuration not stated) | 20 | –
27 | > 100 | > 100 | 0.6 (≈ 1.85 µM) | – | – | – | CCCCC(O)(Cn1cncn1)C(C)(O)c1ccc(Cl)cc1 (stereo in doubt; 191) | 1.25 | –
28 | 12.5 (≈ 33 µM) | > 100 | 0.1 (≈ 0.264 µM) | – | – | – | CC(O)(c1ccccc1)C(O)(Cn1cncn1)c1ccc(Cl)cc1Cl (stereo in doubt; 166) | 0.04 | –
29 | 50 (≈ 146 µM) | 100 (≈ 292 µM) | 0.1 (≈ 0.292 µM) | – | – | – | CCCCC(O)(Cn1cncn1)C(=O)c1ccc(Cl)cc1Cl (configuration not stated) | 0.31 | –
30 | – | – | – | – | 0.1 (≈ 0.29 µM) | 25 (≈ 72.6 µM) | CC(C)C(C)(O)C(O)(Cn1cncn1)c1ccc(Cl)cc1Cl (stereo in doubt; 168) | – | 0.04
31 | > 100 | > 100 | – | – | 0.8 (≈ 2.3 µM) | – | OC(c1ccc(F)cc1)C(O)(Cn1cncn1)c1ccc(Cl)cc1 (stereo in doubt; 103) | – | 0.31
32 | 50 (≈ 151 µM) | > 100 | 0.1 (≈ 0.303 µM) | – | – | – | CCCC(O)C(O)(Cn1cncn1)c1ccc(Cl)cc1Cl (configuration not stated) | 0.04 | –
33 | – | – | – | 50 (≈ 137 µM) | 0.39 (≈ 1.07 µM) | – | OC(c1ccc(Cl)cc1)C(O)(Cn1cncn1)c1ccc(Cl)cc1 (stereo in doubt; 88) | – | 1.25
34 | – | – | – | – | 0.2 (≈ 0.495 µM) | >100 | CCCCC(O)(c1ccc(F)cc1)C(O)(Cn1cncn1)c1ccccc1Cl (stereo in doubt; 188) | – | 2.5
35 | – | – | – | – | 0.8 (≈ 2.47 µM) | 50 (≈ 154 µM) | CCCCC(O)(Cn1cncn1)C(C)(O)c1ccc(Cl)cc1 (stereo in doubt; 190) | – | 2.5
36 | – | – | – | – | 1.6 (≈ 5.41 µM) | – | CCCC(O)C(O)(Cn1cncn1)c1ccc(Cl)cc1 (stereo in doubt; 106) | – | 0.16
37 | – | – | – | – | 6.3 (≈ 21.3 µM) | – | CC(C)C(O)C(O)(Cn1cncn1)c1ccc(Cl)cc1 (stereo in doubt; 101) | – | 0.63
38 | – | – | – | – | 0.1 (≈ 0.276 µM) | 6.3 (≈ 17.4 µM) | CC(O)(c1ccc(F)cc1)C(O)(Cn1cncn1)c1ccccc1Cl (stereo in doubt; 181) | – | 1.25
39 | – | – | – | – | 0.1 (≈ 0.266 µM) | 25 (≈ 66.5 µM) | CCC(O)(c1ccc(F)cc1)C(O)(Cn1cncn1)c1ccc(Cl)cc1 (stereo in doubt; 170) | – | 0.04
